ChEMBL document CHEMBL1126283, “Thromboxane receptor antagonism combined with thromboxane synthase inhibition. 4. 8-[[(4-Chlorophenyl)sulfonyl]amino]-4-(3-(3-pyridinyl) propyl)octanoic acid and analogs” (J Med Chem, 1992)

How the values were obtained:
Homo sapiens [1] = species on record: Homo sapiens; assay: In vitro inhibition of U 46619 induced aggregation of washed platelets
Method in brief: (§1)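 Antagonism of aggregation induced by the PGH2/TxA2 mimetic U 46619, run in human washed platelets (WP) and in platelet-rich plasma (PRP); IC50 reported. Values come from one or two determinations.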

Cavia porcellus [2] = assay: Ex vivo inhibition of U-46,619-induced aggregation of guinea pig platelets after peroral administration of 10 mg/kg dose at 1 hr time; format: functional; conditions: route oral
Method in brief: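 Fasted (12-16 h) male Hartley guinea pigs (350-400 g), 3-6 per group, dosed orally in a 3% fortified cornstarch suspension vehicle. At 1 h (or 6 h), animals under methoxyflurane anaesthesia were bled by cardiac puncture into citrate (0.0129 M final). PRP (500g, 7 min) was stirred 1 min at 37 °C, then U 46619 added. Result reported as EC50 drug-treated / EC50 vehicle.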

Homo sapiens [3] = species on record: Homo sapiens; assay: Evaluated in vitro for the inhibition of U 46619 induced aggregation of platelet-rich plasma; method in brief: as §1
Canis familiaris = species on record: Canis familiaris; assay: Evaluated for contraction of dog saphenous vein; format: functional, organism-based; conditions: Canis lupus familiaris, read-out: pA2 (converted)
Method in brief: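 Dog saphenous vein rings contracted with U 46619; antagonism expressed as pA2. Number of determinations = 1, with more than 12 rings per determination and a single drug concentration applied to each ring.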

Thromboxane-A synthase = target: T1, Thromboxane-A synthase (Homo sapiens, UniProt P24557); assay: In vitro inhibition of Thromboxane A2 synthase
T1 sequence (P24557 whole entry): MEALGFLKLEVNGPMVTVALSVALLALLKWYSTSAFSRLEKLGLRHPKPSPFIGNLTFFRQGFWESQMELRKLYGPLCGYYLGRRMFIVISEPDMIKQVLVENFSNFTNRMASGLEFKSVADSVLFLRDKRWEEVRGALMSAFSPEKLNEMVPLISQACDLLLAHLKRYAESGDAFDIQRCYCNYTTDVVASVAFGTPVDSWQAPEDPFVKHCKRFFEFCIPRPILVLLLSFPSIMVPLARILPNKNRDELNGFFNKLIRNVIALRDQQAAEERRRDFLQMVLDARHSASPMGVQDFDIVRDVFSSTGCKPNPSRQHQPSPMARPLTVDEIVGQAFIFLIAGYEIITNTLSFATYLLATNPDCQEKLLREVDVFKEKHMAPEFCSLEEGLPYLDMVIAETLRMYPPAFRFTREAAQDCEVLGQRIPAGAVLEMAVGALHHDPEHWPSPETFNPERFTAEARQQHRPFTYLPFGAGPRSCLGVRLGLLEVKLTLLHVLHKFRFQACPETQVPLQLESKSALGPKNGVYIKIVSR

Homo sapiens [4] = species on record: Homo sapiens; assay: In vitro inhibition of U 46619 induced aggregation of washed platelets(WP); method in brief: as §1
Cavia porcellus [5] = species on record: Cavia porcellus; assay: Inhibition of bronchoconstriction in guinea pigs; format: functional; conditions: Lung
Method in brief: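 Guinea pigs with cannulated trachea, ventilated at 40 strokes/min, given succinylcholine (1.0 mg/kg). Arachidonic acid priming dose 0.25 mg/kg iv, then 0.5 mg/kg iv. Test compound was then given as an iv bolus, with a 0.5 mg/kg AA challenge 5 min later. Peak insufflation pressure expressed as % of control. Five doses (0.1-1000 µg/kg), 6-8 animals per dose, ED50 derived.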

Cavia porcellus [6] = assay: Ex vivo inhibition of U-46,619-induced aggregation of guinea pig platelets after peroral administration of 10 mg/kg dose at 6 hr time; format: functional; conditions: route oral
Method in brief: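 Male Hartley guinea pigs (350-400 g), fasted 12-16 h, dosed orally in 3% fortified cornstarch suspension vehicle; groups of three to six. At 6 h, cardiac-puncture blood drawn under methoxyflurane into citrate (0.0129 M final). PRP obtained at 500g, 7 min. PRP preincubated 1 min at 37 °C with stirring, then U 46619 added. Aggregation ratio = EC50 drug-treated/EC50 vehicle-treated.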

| IC50 (Homo sapiens [1]) | IC50 (Homo sapiens [3]) | IC50 (Thromboxane-A synthase) | IC50 (Homo sapiens [4]) | Compound | Concentration ratio (Cavia porcellus [2]) | Kb (Canis familiaris) | ED50 (Cavia porcellus [5]) | Concentration ratio (Cavia porcellus [6]) |
| --- | --- | --- | --- | --- | --- | --- | --- | --- |
| 18 nM | 3700 nM | 20 nM | – | CC(C)(CC(CCCCNS(=O)(=O)c1ccc(Cl)cc1)CCCc1cccnc1)C(=O)O (centres undefined) | 8.7 | 1 nM | – | – |
| 980 nM | 3700 nM | 3 nM | – | O=C(O)CCC(CCCCNS(=O)(=O)c1ccc(Cl)cc1)CCCn1ccnc1 (centres undefined) | – | 5.5 nM | – | – |
| 2360 nM | – | 70 nM | – | O=S(=O)(NCCCCC(CCCO)CCCc1cccnc1)c1ccc(Cl)cc1 (centres undefined) | – | – | – | – |
| 500 nM | 8700 nM | 3 nM | – | O=C(O)CCC(CCCCNS(=O)(=O)c1ccc(Cl)cc1)CCCc1ccc[n+]([O-])c1 (centres undefined) | – | 7.41 nM | – | – |
| 240 nM | 2800 nM | 1.5 nM | – | O=C(O)CCC(CCCCNS(=O)(=O)c1ccc2ccccc2c1)CCCc1cccnc1 (centres undefined) | – | – | – | – |
| 108 nM | > 30000 nM | 1 nM | – | O=C(O)CCC(CCCCNS(=O)(=O)c1ccc(F)cc1)CCCc1cccnc1 (centres undefined) | – | – | – | – |
| 27 nM | 1190 nM | 7 nM | – | O=C(O)CCC(C/C=C/c1cccnc1)CCCCNS(=O)(=O)c1ccc(Cl)cc1 (centres undefined) | – | 0.603 nM | – | – |
| – | – | 90 nM | 9300 nM | O=C(O)C(CCCCNS(=O)(=O)c1ccc(Cl)cc1)CCCc1cccnc1 (centres undefined) | – | – | – | – |
| 590 nM | 11300 nM | 150 nM | – | O=C(O)C(=O)NC(CCCCNS(=O)(=O)c1ccc(Cl)cc1)CCCc1cccnc1 (centres undefined) | – | 1.86 nM | – | – |
| > 10000 nM | – | 4 nM | – | CS(=O)(=O)c1ccc(S(=O)(=O)NCCCCC(CCCc2cccnc2)CCC(=O)O)cc1 (centres undefined) | – | – | – | – |
| 22 nM | 910 nM | 5 nM | – | O=S(=O)(NCCCCC(CCCc1cccnc1)CCC1N=NN=N1)c1ccc(Cl)cc1 (centres undefined) | 10 | 0.468 nM | – | – |
| 230 nM | 610 nM | 2 nM | – | O=C(O)CCC(CCCCNS(=O)(=O)c1ccc(C(F)(F)F)cc1)CCCc1cccnc1 (centres undefined) | – | – | – | – |
| 6 nM | 400 nM | 2 nM | – | O=C(O)CSC(CCCCNS(=O)(=O)c1ccc(Cl)cc1)CCCc1cccnc1 (centres undefined) | 33 | 0.269 nM | 7.42 µg/kg | – |
| – | – | 20 nM | – | O=C(O)CCC(CCCCNS(=O)(=O)c1ccc(Cl)cc1)CCCc1cccnc1 (centres undefined) | 27.3 | – | 5.75 µg/kg | 11.8 |

More lines, now with the values behind:

| Compound | IC50 (Homo sapiens [1]) | IC50 (Homo sapiens [3]) | IC50 (Thromboxane-A synthase) | IC50 (Homo sapiens [4]) | Concentration ratio (Cavia porcellus [2]) | Kb (Canis familiaris) | ED50 (Cavia porcellus [5]) | Concentration ratio (Cavia porcellus [6]) |
| --- | --- | --- | --- | --- | --- | --- | --- | --- |
| O=C(O)/C=C/C(CCCCNS(=O)(=O)c1ccc(Cl)cc1)CCCc1cccnc1 (centres undefined) | 70 nM | 770 nM | 10 nM | – | – | – | – | – |
| NC(=O)CCC(CCCCNS(=O)(=O)c1ccc(Cl)cc1)CCCc1cccnc1 (centres undefined) | > 10000 nM | – | 60 nM | – | – | – | – | – |
| O=C(O)CCC(CCCCNS(=O)(=O)c1ccc(Cl)cc1)CCn1ccnc1 (centres undefined) | 1520 nM | – | 40 nM | – | – | 34.7 nM | – | – |
| CC(CC(CCCCNS(=O)(=O)c1ccc(Cl)cc1)CCCc1cccnc1)C(=O)O (centres undefined) | 53 nM | 2900 nM | 3 nM | – | 9 | 1.48 nM | – | – |
| Cc1ccncc1CCCC(CCCCNS(=O)(=O)c1ccc(Cl)cc1)CCC(=O)O (centres undefined) | 6 nM | 4860 nM | 1 nM | – | – | – | – | – |
| [N-]=[N+]=Nc1ccc(S(=O)(=O)NCCCCC(CCCc2cccnc2)CCC(=O)O)cc1 (centres undefined) | 35 nM | 2000 nM | 4 nM | – | – | – | – | – |
| CCOC(=O)CCC(CCCCNS(=O)(=O)c1ccc(Cl)cc1)CCCc1cccnc1 (centres undefined) | – | – | – | – | 3 | – | – | – |
| O=C(O)COC(CCCCNS(=O)(=O)c1ccc(Cl)cc1)CCCc1cccnc1 (centres undefined) | 15 nM | 1600 nM | 18 nM | – | 2.6 | – | – | – |
| COc1ccc(S(=O)(=O)NCCCCC(CCCc2cccnc2)CCC(=O)O)cc1 (centres undefined) | 220 nM | 1340 nM | 3 nM | – | – | – | – | – |
| O=C(O)CC(CCCCNS(=O)(=O)c1ccc(Cl)cc1)CCCc1cccnc1 (centres undefined) | 200 nM | – | 7 nM | – | – | 3.72 nM | – | – |
| Cc1ccc(S(=O)(=O)NCCCCC(CCCc2cccnc2)CCC(=O)O)cc1 (centres undefined) | 58 nM | 15200 nM | 1 nM | – | – | 1.55 nM | – | – |
| O=C(O)CCC(CCCCNS(=O)(=O)c1ccc(Cl)cc1)CCOc1cccnc1 (centres undefined) | 13 nM | 280 nM | 3 nM | – | >100 | 0.398 nM | 5.2 µg/kg | >100 |
| O=C(O)CCCCO/N=C(/c1cccnc1)c1cccc(C(F)(F)F)c1 [RIDOGREL] | – | – | – | – | 5.6 | – | 48.3 µg/kg | – |
